# pKd: −log10 of the molar value. Read-outs that look alike come from different tables or passages of the source.
# What was measured:
# [1] = target: T1, AtDHAD (Arabidopsis thaliana, UniProt Q9LIR4); assay: MST assay, binding affinity
# T1 sequence (Q9LIR4 35-608): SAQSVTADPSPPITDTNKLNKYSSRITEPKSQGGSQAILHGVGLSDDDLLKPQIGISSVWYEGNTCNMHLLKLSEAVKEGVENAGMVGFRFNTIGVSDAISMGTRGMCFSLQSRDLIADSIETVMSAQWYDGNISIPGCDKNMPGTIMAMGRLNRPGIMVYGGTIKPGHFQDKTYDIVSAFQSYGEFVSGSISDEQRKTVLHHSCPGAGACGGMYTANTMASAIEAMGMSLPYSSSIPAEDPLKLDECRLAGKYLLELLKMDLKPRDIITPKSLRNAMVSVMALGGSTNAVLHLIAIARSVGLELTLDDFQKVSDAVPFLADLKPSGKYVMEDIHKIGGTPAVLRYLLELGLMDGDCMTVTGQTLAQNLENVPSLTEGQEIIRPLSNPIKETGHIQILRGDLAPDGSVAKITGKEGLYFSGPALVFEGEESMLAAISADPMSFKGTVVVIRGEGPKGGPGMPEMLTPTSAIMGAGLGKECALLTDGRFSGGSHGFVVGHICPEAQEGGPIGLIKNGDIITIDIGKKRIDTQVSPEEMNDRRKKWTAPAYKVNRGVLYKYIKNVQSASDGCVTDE
# Outline: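 AtDHAD was expressed in E. coli BL21(DE3) under IPTG induction, with FeCl3 and L-Ara added to stabilise the [2Fe-2S] cluster. It was purified by Ni-NTA anaerobically and lysine-labelled with RED-NHS dye. Ligand from 10−10 to 10−1 M was incubated with 50 nM labelled protein for 30 min at 4 °C in phosphate buffer (0.05% Tween 20, pH 7.4). Excitation was 100% or 40%, with medium MST power. Kd is given as mean ± SD.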
# [2] = tested on: cyanobacteria; conditions: by targeting DHAD ref 3; cited from earlier work
# [3] = tested on: 2-week-old A. thaliana plants; assay: Postemergence treatment of A. thaliana; assay type: in vivo, Arabidopsis thaliana
# Outline: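 Col-0 seeds were chilled at 4 °C for 3 days and grown in soil pots in a light incubator at 22 °C with an 8 h light/16 h dark cycle. Test compound was dissolved in DMSO and diluted with 0.5% aqueous Tween 80 to a final 200 μg/mL (DMSO below 5%), then applied by foliar spray. Fresh weight inhibition was read out.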
# [4] = tested on: glufosinate-resistant Arabidopsis thaliana; conditions: 250 µM ref 2; cited from earlier work
pKd ([1]; Kd),Molecule,growth of cyanobacteria [2],pKd [1],"Fresh weight inhibition rate (%) ([3]; 200 μg/mL foliar spray, 20 days after treatment)","symptoms after postemergence treatment of two-week-old plants ([3]; foliar spray, 200 μg/mL)",herbicidal activity against glufosinate-resistant Arabidopsis thaliana [4]
3.30,"O=C(O)C(O)C(=O)O [TA, tartronic acid]",inhibited the growth of cyanobacteria,,,,
5.27,"CC(C)(O)C(O)C(=O)O (stereo not shown) [Substrate (dihydroxyisovalerate), 2,3-dihydroxy-3-methylbutanoic acid]",,,,,
,aspterric acid [AA],,5.47,55.96,cessation of new leaf production and the onset of leaf wilting,exhibits herbicidal activity
